# Source: PubChem BioAssay
# This is a sample that favours compounds with a hit; in the whole collection about 4.9% have one here.
# CHT PAM – CHT positive allosteric modulators, primary screen, cell-based, membrane potential dye, choline EC20; High affinity choline transporter 1 (Homo sapiens), Q9GZV3; CHT-expressing cells; stronger effect = higher value; LV-AA mutant CHT in HEK293 cells; B-score at 10 µM; 0.49% of 310,000 active; AID 488977, 2010;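 active = initial fluorescence not abnormally high and integrated response B-score, plate-corrected, over 3 SD above library mean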
# CHT block – inhibitors of human choline transporter CHT; High affinity choline transporter 1 (Homo sapiens), Q9GZV3; CHT-expressing cells, membrane potential dye, choline response; stronger effect = lower value; B-score at 10 µM; 0.86% of 310,000 active; AID 488975, 2010;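 active = B-score over 3 SD under the library average, and starting fluorescence ratio not unusually high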;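 also: choline stimulus applied at its EC90 after an EC20 pre-addition; B-score computed on integrated fluorescence ratio after choline addition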
# Hep lipid drop – inhibitors of hepatocyte lipid droplet formation, primary screen, imaging, high-throughput imaging, BODIPY stain | inhibition, % at 6.5 µM | AID 1656, 2009 | AML12 mouse hepatocytes, oleate lipid droplets | 0.4% of 240,000 active;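 active = lipid droplet intensity inhibited by at least 50%, with more than 500 cells counted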
#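 Material – AML12 mouse liver cells · Also added – oleate loading, 100 µM · Compound dosing – 6.5 µM single-point dosing · Times – overnight treatment with compound plus oleate · Measured by – fluorescence imaging, 20x objective, two fields per well · Read-out – percent inhibition of filter-corrected integrated lipid droplet intensity per well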
# HSF1 activator – HSF-1 activators, primary screen, NIH3T3-HGL cells, MG132 stress, luminescence, single point; 1.7% of 300,000 active; activation, % at 9 µM; NIH3T3-HGL HSF-1 luciferase reporter, 8 h; 100% = twice DMSO control signal;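 active = mean replicate activation of at least 50% with a set share of replicates each reaching 50%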
# HSF1 inhib – HSF1 inhibitors in luciferase reporter cells, primary screen, cell-based, NIH3T3, luminescence. NIH3T3-HGL HSE-luciferase, MG132-induced, luminescence 8 h; stronger effect = lower value. activity change, negative = inhibition, % at 7.5 µM (by protocol). 0.77% of 300,000 active. AID 2098, 2009;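 active = more than half of replicate wells show activity change below -50%, luminescence cut by over half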;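 also: luciferase reports HSF-1 transcriptional activity via heat shock element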
# PHOSPHO1 inh – PubChem AID 1565; 1.1% of 290,000 active; inhibition, % at 13.3 µM; recombinant PHOSPHO1, absorbance phosphatase assay; Phosphoethanolamine/phosphocholine phosphatase (Homo sapiens), Q8TCT1; in the data active = inhibition above about 60%
# Target sequence (Q8TCT1 whole entry, looked up): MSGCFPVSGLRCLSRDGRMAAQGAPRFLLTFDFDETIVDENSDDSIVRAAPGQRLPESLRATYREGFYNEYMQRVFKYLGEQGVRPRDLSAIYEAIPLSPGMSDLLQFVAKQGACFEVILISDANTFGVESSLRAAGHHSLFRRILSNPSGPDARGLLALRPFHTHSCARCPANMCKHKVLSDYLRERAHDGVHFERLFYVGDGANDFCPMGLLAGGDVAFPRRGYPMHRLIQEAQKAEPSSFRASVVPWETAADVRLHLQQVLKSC
# CHT block conf – CHT inhibitors, confirmation, cell-based, membrane potential dye, duplicate. 70% of 2,400 active. CHT activity remaining % of control (stronger effect = lower value), % at 10 µM. CHT-expressing cells, choline membrane potential dye; LV-to-AA substituted CHT, HEK293 cells. shares compounds with CHT block;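 active = choline transporter activity left, mean of duplicates at 10 µM, below buffer-only control mean minus 3 SD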;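 also: depolarization triggered by choline at its EC90 following an EC20 pre-addition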
# HEK293 CHT ctr – membrane potential effects in parental HEK293, counter-screen for CHT inhibitor project, cell-based, membrane potential dye; shares compounds with CHT block; choline response; active = decrease or increase beyond buffer ±3SD; membrane potential ratio readout (active if shifted either direction beyond buffer ±3SD; no single direction) at 10 µM; 4% of 2,400 active;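 also: parental cells lack the transporter so any hit is non-specific; ratio is peak minus trough fluorescence over baseline after EC90 choline challenge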
# A number is an active result; n = inactive; x = no result shown.
SMILES,CHT PAM,CHT block,Hep lipid drop,HSF1 activator,HSF1 inhib,PHOSPHO1 inh,CHT block conf,HEK293 CHT ctr
CC1CCCCC1NC(=O)C1CCCN(S(=O)(=O)c2ccc(-n3cnnn3)cc2)C1 (configuration not stated),n,-9.5,n,n,n,n,52%,n
O=C(Nc1nc(-c2ccccc2)cs1)c1ccc(=O)[nH]c1,n,-6.01,n,n,n,n,69.7%,n
N#CCSc1ncnc2ccccc12,n,n,n,n,n,n,x,x
CCOC(=O)N1CCN(C(=O)/C=C/c2ccc([N+](=O)[O-])cc2)CC1,n,n,n,n,n,n,x,x
N#Cc1nc(Cc2cccc3ccccc23)oc1N1CCOCC1,n,-5.3,x,n,n,n,59%,n
CCc1c(C)nc2c(-c3ccccc3)c[nH]n2c1=O,n,n,n,n,n,x,x,x
CCCCc1ccc(NC(=O)CSc2nc(=O)n(CCCN3CCOCC3)c3c2CCC3)cc1,n,-7.9,x,n,n,x,21%,n
COc1cccc(CN2CC(C(=O)N(C)CC3CCOCC3)CCC2=O)c1 (configuration not stated),n,n,n,n,n,n,x,x
C/C(Cl)=C/Cc1c(C)[nH]c2c(ccc3ccccc32)c1=O,n,n,n,n,n,x,x,x
Cc1cccc(C)c1-n1cccc1/C=C1/C(=N)N2C(=NC1=O)SN=C2S(C)(=O)=O,n,-5.5,n,n,n,n,50%,n
N=c1c(C(=O)NCC2CCCO2)cc2c(=O)n3ccccc3nc2n1Cc1ccccc1 (configuration not stated),n,n,n,n,n,n,x,x
O=S(=O)(NCc1csc(-c2cccs2)n1)c1cccc(C(F)(F)F)c1,n,-5.5,x,n,n,n,54%,n
CCc1ccc(NC(=O)CSc2nc3cc(C(=O)OC)ccc3c(=O)n2Cc2ccco2)cc1,n,n,x,n,n,n,x,x
CN(C)S(=O)(=O)c1ccc(Cl)c(NC(=O)COC(=O)/C=C/c2ccc(S(=O)(=O)N3CCOCC3)cc2)c1,n,n,n,n,n,n,x,x
O=C(O)c1ccccc1-c1ccccc1C(=O)Nc1ccc(-c2nc3cc(Cl)ccc3o2)cc1,n,-7.49,n,n,n,n,55.3%,n
CCCCOc1ccc(C(=O)Nc2ccc(CN3CCOCC3)cc2)cc1,n,n,n,n,n,n,x,x
O=C(c1ccccc1F)N1CCN(Cc2nc3sc4c(c3c(=O)[nH]2)CCCC4)CC1,n,n,n,n,n,n,x,x
CSCC[C@@H](C(=O)NCCCCCCCCCCC(=O)N1CCN(C(=O)OC(C)(C)C)CC1)n1cc(CCO)nn1,n,-6.4,x,x,x,x,40%,n
O=C(NC(=S)N1CCN(c2ccccn2)CC1)c1ccccc1,n,-8.2,n,n,n,n,n,n
CC(C)(C)C1CCc2[nH]c3ccccc3c(=O)c2C1 (configuration not stated),n,n,x,n,n,n,x,x
Cc1cc(NC(=O)C(C)SCC(=O)OC(C)C(=O)Nc2ccccc2C)no1 (configuration not stated),n,n,n,n,n,n,x,x
O=C(O)CCc1ccc(-c2ccc(F)cc2)n1CC(=O)O,n,n,n,n,n,n,x,x
Cc1nc(NC(=O)/C=C/c2ccccc2)sc1C(=O)N(C)C,n,n,n,n,n,n,x,x
CN(C(=O)c1cc(S(=O)(=O)N2CCCCC2)c[nH]1)C1CCCCC1,n,-5.06,n,n,n,n,n,n
O=C1c2ccccc2-c2cccnc21,n,-6.77,x,n,n,n,37.3%,n
O=C(Nc1ccc(O)cc1)/C(=C\c1cccs1)NC(=O)c1ccccc1,n,n,n,n,n,n,x,x
